In ChEMBL document CHEMBL4359878, “Discovery of 4-piperazinyl-2-aminopyrimidine derivatives as dual inhibitors of JAK2 and FLT3” (Eur J Med Chem, 2019):

What was measured:
[1] = molecular target: T1, Tyrosine-protein kinase JAK2 (Homo sapiens, UniProt O60674); assay: Inhibition of N-terminal His-tagged human JAK2 catalytic domain (826 to 1132 resiudes) expressed in baculovirus expression system at 100 nM using FAM-labeled peptide as substrate preincubated for 10 mins followed by substrate addition measured after 1 hr in presence of ATP by mobility shift assay relative to control
In short: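 Single-concentration (100 nM) percent inhibition in the mobility-shift JAK2 assay. Enzyme was preincubated with compound for 10 min at room temperature in HEPES pH 7.5/Brij-35 buffer. FAM-peptide and ATP were then added and the reaction run for 1 h at 28 °C before EDTA stop. Inhibition = (max−conversion)/(max−min)×100. Each compound was tested at least twice and the values averaged.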

[2] = molecular target: Receptor-type tyrosine-protein kinase FLT3 (Homo sapiens) (UniProt P36888); conditions: at 100 nM
[3] = test system: HEL; assay: Antiproliferative activity against human HEL cells assessed as growth inhibition after 72 hrs by CCK-8 assay; type: functional
In short: (§1)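 CCK-8 viability readout. Cells were cultured in RPMI 1640 with 10% FBS and 1% penicillin/streptomycin and seeded at 3000 (HEL), 5000 (MV4-11) or 3000 (HL60) cells/well. Increasing compound concentrations were applied for 72 h, then CCK-8 was added for a further 3 h and absorbance read at 450 nm. Inhibition = (1−A_sample/A_control)×100, normalized to DMSO controls. Value is the mean of three independent measurements, obtained by curve fitting.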

[4] = test system: MV4-11; assay: Antiproliferative activity against human MV4-11 cells assessed as growth inhibition after 72 hrs by CCK-8 assay; type: functional; conditions: MV4-11, 72 h; in short: as §1
[5] = test system: HL-60; assay: Antiproliferative activity against human HL60 cells assessed as growth inhibition after 72 hrs by CCK-8 assay; type: functional; conditions: HL-60, 72 h; in short: as §1
[6] = molecular target: T1, Tyrosine-protein kinase JAK2; assay: Inhibition of N-terminal His-tagged human JAK2 catalytic domain (826 to 1132 resiudes) expressed in baculovirus expression system using FAM-labeled peptide as substrate preincubated for 10 mins followed by substrate addition measured after 1 hr in presence of ATP by mobility shift assay
In short: (§2)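 Caliper mobility-shift assay with recombinant kinase in 50 mM HEPES pH 7.5, 0.0015% Brij-35. Compound was diluted from DMSO and preincubated with enzyme for 10 min at room temperature. FAM-labeled peptide plus ATP was then added and the reaction run for 1 h at 28 °C. It was stopped with an EDTA (50 mM) buffer. Conversion gave percent inhibition relative to max/min controls, and IC50 came from a four-parameter Hill fit. Duplicate wells were used.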

[7] = molecular target: T2, Receptor-type tyrosine-protein kinase FLT3 (Homo sapiens, UniProt P36888); assay: Inhibition of N-terminal GST-tagged human FLT3 cytoplasmic domain (564 to 993 residues) expressed in baculovirus expression system musing FAM-labeled peptide as substrate preincubated for 10 mins followed by substrate addition measured after 1 hr in presence of ATP by mobility shift assay; in short: as §2
T2 sequence (P36888 whole entry): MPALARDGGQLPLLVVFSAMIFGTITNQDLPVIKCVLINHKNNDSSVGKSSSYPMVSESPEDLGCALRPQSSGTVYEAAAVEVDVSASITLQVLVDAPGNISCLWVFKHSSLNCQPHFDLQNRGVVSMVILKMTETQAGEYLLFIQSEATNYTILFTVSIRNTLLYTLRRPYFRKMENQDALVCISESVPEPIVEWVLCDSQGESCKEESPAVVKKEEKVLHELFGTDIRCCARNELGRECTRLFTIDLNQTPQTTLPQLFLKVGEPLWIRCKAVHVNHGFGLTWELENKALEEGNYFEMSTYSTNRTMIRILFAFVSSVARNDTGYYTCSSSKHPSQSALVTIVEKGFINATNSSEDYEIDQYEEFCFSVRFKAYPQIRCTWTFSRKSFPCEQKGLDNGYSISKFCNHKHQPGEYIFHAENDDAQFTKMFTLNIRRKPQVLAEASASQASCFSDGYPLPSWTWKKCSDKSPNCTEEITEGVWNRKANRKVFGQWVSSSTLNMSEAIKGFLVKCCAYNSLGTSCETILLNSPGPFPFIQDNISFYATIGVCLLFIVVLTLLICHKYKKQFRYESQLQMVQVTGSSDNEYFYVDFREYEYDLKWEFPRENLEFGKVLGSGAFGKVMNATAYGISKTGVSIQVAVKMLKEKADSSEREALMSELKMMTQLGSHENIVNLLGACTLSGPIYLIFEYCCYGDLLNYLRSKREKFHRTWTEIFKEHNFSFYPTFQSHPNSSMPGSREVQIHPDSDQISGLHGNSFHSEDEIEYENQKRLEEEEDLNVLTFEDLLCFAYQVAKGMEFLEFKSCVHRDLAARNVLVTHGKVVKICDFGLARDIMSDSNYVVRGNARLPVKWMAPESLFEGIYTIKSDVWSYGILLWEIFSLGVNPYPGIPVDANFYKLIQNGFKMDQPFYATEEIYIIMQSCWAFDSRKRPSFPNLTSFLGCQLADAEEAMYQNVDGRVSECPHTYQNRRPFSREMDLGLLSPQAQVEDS

T1 sequence (O60674 whole entry, the tested form may be a part): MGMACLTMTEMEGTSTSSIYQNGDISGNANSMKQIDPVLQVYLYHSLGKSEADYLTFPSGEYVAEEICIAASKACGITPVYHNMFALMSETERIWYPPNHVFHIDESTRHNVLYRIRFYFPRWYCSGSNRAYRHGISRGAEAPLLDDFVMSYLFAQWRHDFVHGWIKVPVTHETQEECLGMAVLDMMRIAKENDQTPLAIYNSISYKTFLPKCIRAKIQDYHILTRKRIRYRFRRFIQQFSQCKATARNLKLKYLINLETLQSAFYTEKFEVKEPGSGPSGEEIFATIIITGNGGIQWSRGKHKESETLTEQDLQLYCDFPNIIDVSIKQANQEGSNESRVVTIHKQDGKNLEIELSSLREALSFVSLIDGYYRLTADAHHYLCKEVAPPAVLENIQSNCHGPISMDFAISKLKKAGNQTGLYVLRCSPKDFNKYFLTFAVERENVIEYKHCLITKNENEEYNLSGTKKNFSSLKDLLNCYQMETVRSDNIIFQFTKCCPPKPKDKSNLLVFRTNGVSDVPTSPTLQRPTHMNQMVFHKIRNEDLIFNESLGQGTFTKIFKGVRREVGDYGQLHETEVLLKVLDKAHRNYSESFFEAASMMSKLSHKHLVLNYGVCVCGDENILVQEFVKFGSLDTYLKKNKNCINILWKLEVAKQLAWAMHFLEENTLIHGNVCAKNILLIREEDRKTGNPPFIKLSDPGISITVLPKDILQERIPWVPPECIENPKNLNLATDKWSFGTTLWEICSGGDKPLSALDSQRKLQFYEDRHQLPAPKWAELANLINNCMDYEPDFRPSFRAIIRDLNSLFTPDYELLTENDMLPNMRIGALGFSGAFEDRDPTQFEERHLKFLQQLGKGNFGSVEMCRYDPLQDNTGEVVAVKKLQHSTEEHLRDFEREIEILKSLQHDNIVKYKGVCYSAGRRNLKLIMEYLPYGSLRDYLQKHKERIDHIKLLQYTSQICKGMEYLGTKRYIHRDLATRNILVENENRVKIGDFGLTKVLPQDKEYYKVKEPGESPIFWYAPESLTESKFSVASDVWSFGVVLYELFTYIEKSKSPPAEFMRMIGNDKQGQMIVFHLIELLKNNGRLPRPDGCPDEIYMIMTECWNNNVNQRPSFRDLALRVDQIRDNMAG

SMILES | inhibition [1] [%] | inhibition [2] [%] | GI50 [3] [µM] | GI50 [4] [µM] | GI50 [5] [µM] | IC50 [6] [µM] | IC50 [7] [µM]
CC(C)Oc1ccc(NC(=O)N2CCN(c3ccnc(Nc4ccc(N5CCOCC5)cc4)n3)CC2)cc1 | 11.1 | 22.9 |  |  |  |  | 
NS(=O)(=O)c1ccc(NC(=O)N2CCN(c3ccnc(Nc4ccc(OCCN5CCCC5)cc4)n3)CC2)cc1 | 59 | 82 | > 50 |  |  |  | 
CC(=O)c1ccc(NC(=O)N2CCN(c3ccnc(Nc4ccc(OCCN5CCCC5)cc4)n3)CC2)cc1 | 45 | 69 | 30.3 |  |  |  | 
O=C(Nc1cccc(C(F)(F)F)c1)N1CCN(c2ccnc(Nc3ccc(N4CCOCC4)cc3)n2)CC1 | 35.2 | 36.5 |  |  |  |  | 
N#Cc1ccc(NC(=O)N2CCN(c3ccnc(Nc4ccc(N5CCOCC5)cc4)n3)CC2)cc1 | 78 | 70.8 |  |  |  |  | 
CC(=O)c1ccc(NC(=O)N2CCN(c3ccnc(Nc4ccc(N5CCSCC5)cc4)n3)CC2)cc1 | 73.9 | 77.6 | 4.7 | 17.8 | > 50 | 0.0298 | 0.04
N#CCNC(=O)c1ccc(-c2ccnc(Nc3ccc(N4CCOCC4)cc3)n2)cc1 | 94.7 |  |  |  |  |  | 
C1=N/C2=N/c3ccc(OCCN4CCCC4)c(c3)COC/C=C/COCc3cccc(c3)C(=C1)N2 [PACRITINIB] | 92 |  | 1.1 | 1.6 | 1.4 |  | 
CC(=O)c1ccc(NC(=O)N2CCN(c3ccnc(Nc4ccc(OCCN5CCOCC5)cc4)n3)CC2)cc1 | 61.7 | 70.6 | 8.9 |  |  |  | 
NC(=O)c1ccccc1NC(=O)N1CCN(c2ccnc(Nc3ccc(N4CCOCC4)cc3)n2)CC1 | 9.5 | 12.5 |  |  |  |  | 
CCc1ccc(NC(=O)N2CCN(c3ccnc(Nc4ccc(N5CCOCC5)cc4)n3)CC2)cc1 | 53.3 | 27.4 |  |  |  |  | 
CS(=O)(=O)c1ccc(NC(=O)N2CCN(c3ccnc(Nc4ccc(N5CCOCC5)cc4)n3)CC2)cc1 | 75.8 | 53.9 |  |  |  |  | 
COC(=O)c1ccc(NC(=O)N2CCN(c3ccnc(Nc4ccc(N5CCOCC5)cc4)n3)CC2)cc1 | 64.4 | 62.8 |  |  |  |  | 
COc1ccc(NC(=O)N2CCN(c3ccnc(Nc4ccc(N5CCOCC5)cc4)n3)CC2)cc1 | 48.7 | 21.7 |  |  |  |  | 
O=C(Nc1ccc([N+](=O)[O-])cc1)N1CCN(c2ccnc(Nc3ccc(N4CCOCC4)cc3)n2)CC1 | 79.3 | 84.4 |  |  |  |  | 
O=C(Nc1ccccc1)N1CCN(c2ccnc(Nc3ccc(N4CCOCC4)cc3)n2)CC1 | 53.7 | 27.8 |  |  |  |  | 
CC(=O)c1cccc(NC(=O)N2CCN(c3ccnc(Nc4ccc(N5CCOCC5)cc4)n3)CC2)c1 | 2 | 3.3 |  |  |  |  | 
CC(=O)c1ccc(NC(=O)N2CCN(c3ccnc(Nc4ccc(N5CCC(C)CC5)cc4)n3)CC2)cc1 | 53 | 54 | 26.4 |  |  |  | 

SMILES | inhibition [1] [%] | inhibition [2] [%] | GI50 [3] [µM] | GI50 [4] [µM] | GI50 [5] [µM] | IC50 [6] [µM] | IC50 [7] [µM]
CN1CCN(c2ccc(Nc3nccc(N4CCN(C(=O)Nc5ccc(S(N)(=O)=O)cc5)CC4)n3)cc2)CC1 | 76 | 86 | > 50 |  |  |  | 
CN1CCN(c2ccc(Nc3nccc(N4CCN(C(=O)Nc5ccc(C(N)=O)cc5)CC4)n3)cc2)CC1 | 84 | 85 | > 50 |  |  |  | 
COC(=O)CNC(=O)c1ccc(NC(=O)N2CCN(c3ccnc(Nc4ccc(N5CCOCC5)cc4)n3)CC2)cc1 | 40.6 | 33.1 |  |  |  |  | 
NC(=O)c1ccc(NC(=O)N2CCN(c3ccnc(Nc4ccc(N5CCOCC5)cc4)n3)CC2)cc1 | 86.3 | 81.1 | > 50 | > 50 | > 50 | 0.011 | 0.021
CNC(=O)c1ccc(NC(=O)N2CCN(c3ccnc(Nc4ccc(N5CCOCC5)cc4)n3)CC2)cc1 | 68.1 | 35.8 |  |  |  |  | 
O=C(Nc1ccc(C(F)(F)F)cc1)N1CCN(c2ccnc(Nc3ccc(N4CCOCC4)cc3)n2)CC1 | 35.2 | 36.5 |  |  |  |  | 
CC(=O)c1ccc(NC(=O)N2CCN(c3ccnc(Nc4ccc(OCCCN5CCCC5)cc4)n3)CC2)cc1 | 60.7 | 83.2 | 3.3 | 11 | 29.4 | 0.065 | 0.013
N#Cc1cccc(NC(=O)N2CCN(c3ccnc(Nc4ccc(N5CCOCC5)cc4)n3)CC2)c1 | 8.1 | 15.9 |  |  |  |  | 
CCN(CC)c1ccc(NC(=O)N2CCN(c3ccnc(Nc4ccc(N5CCOCC5)cc4)n3)CC2)cc1 | 41.2 | 0 |  |  |  |  | 
NC(=O)c1cccc(NC(=O)N2CCN(c3ccnc(Nc4ccc(N5CCOCC5)cc4)n3)CC2)c1 | 74 | 39.8 |  |  |  |  | 
CC(=O)c1ccc(NC(=O)N2CCN(c3ccnc(Nc4ccc(OCCCN5CCOCC5)cc4)n3)CC2)cc1 | 60.9 | 70.9 | 10.7 |  |  |  | 
O=C(Nc1ccc(C(=O)N2CCOCC2)cc1)N1CCN(c2ccnc(Nc3ccc(N4CCOCC4)cc3)n2)CC1 | 20 | 17.2 |  |  |  |  | 
NS(=O)(=O)c1ccc(NC(=O)N2CCN(c3ccnc(Nc4ccc(N5CCOCC5)cc4)n3)CC2)cc1 | 86 | 79.7 | > 50 | > 50 | > 50 | 0.0093 | 0.03
O=C(Nc1ccc(F)cc1)N1CCN(c2ccnc(Nc3ccc(N4CCOCC4)cc3)n2)CC1 | 54.8 | 27.8 |  |  |  |  | 
CC(=O)c1ccccc1NC(=O)N1CCN(c2ccnc(Nc3ccc(N4CCOCC4)cc3)n2)CC1 | 18.9 | 13.8 |  |  |  |  | 
O=C(Nc1ccccc1C(F)(F)F)N1CCN(c2ccnc(Nc3ccc(N4CCOCC4)cc3)n2)CC1 | 21.8 | 15 |  |  |  |  | 
NC(=O)c1ccc(NC(=O)N2CCN(c3ccnc(Nc4ccc(OCCN5CCCC5)cc4)n3)CC2)cc1 | 53 | 74 | > 50 |  |  |  | 
CC(=O)c1ccc(NC(=O)N2CCN(c3ccnc(Nc4ccc(N5CCN(C)CC5)cc4)n3)CC2)cc1 | 80.8 | 87.5 | 14.1 | 32 | 46.4 | 0.0138 | 0.012
